Assay results of several laboratories.
Each line is one published result; the experiments were not run side by side.
PIK3CB: Phosphatidylinositol 4,5-bisphosphate 3-kinase catalytic subunit beta isoform (PIK3CB, Homo sapiens, UniProt P42338)
PIK3CA: Phosphatidylinositol 4,5-bisphosphate 3-kinase catalytic subunit alpha isoform (PIK3CA, Homo sapiens, UniProt P42336)
FOLH1: Glutamate carboxypeptidase 2 (FOLH1, Homo sapiens, UniProt Q04609)

SMILES	target	observed	mode	technique	endpoint	result
COc1cc(N=C2C(=O)N(Cc3ccccc3)c3ccccc32)cc(OC)c1	PIK3CB	enzyme activity	inhibitor	ADP detection	IC50	0.038 µM
CN(C)C(=O)c1cc2cnc(Nc3cc(C(F)(F)F)c(-c4cccc5c(=O)cc(N6CCOCC6)oc45)cn3)nc2n1C1CCCC1	PIK3CA	enzyme activity	inhibitor	radiometric	IC50	> 10 µM
COc1nc(-c2cccc(-c3ccccc3)c2C)ccc1CNCCNC(=O)CCCCCCCCCCC(=O)N1CCN(CCNC(=O)c2cc3c(=O)n4cccc(C)c4nc3n(CCc3cccs3)c2=N)CC1	Speckle-type POZ protein (SPOP, Homo sapiens, UniProt O43791)	binding	–	BLI	Kd	2.64 µM
O=C1Nc2ccccc2/C1=N/c1ccccc1Br	PIK3CB	enzyme activity	inhibitor	ADP detection	IC50	0.524 µM
CN(C)C(=O)c1cc2cnc(Nc3ccc(-c4cccc5c(=O)cc(N6CCOCC6)oc45)cc3)nc2n1C1CCCC1	PIK3CA	enzyme activity	inhibitor	radiometric	IC50	0.472 µM
CC1=CC(=O)NS(=O)(=O)O1	T1R2/T1R3 (Homo sapiens, UniProt Q7RTX0+Q8TE23)	calcium signal	agonist	–	EC50	1340 µM
CN(C)C(=O)c1cc2cnc(Nc3cccc(-c4cccc5c(=O)cc(N6CCOCC6)oc45)c3)nc2n1C1CCCC1	PIK3CA	enzyme activity	inhibitor	radiometric	IC50	8.17 µM
CCCCC(=O)Nc1ccc(-c2ccc3ncn(CCC)c(=O)c3c2)cn1	Phosphatidylinositol 5-phosphate 4-kinase type-2 beta (PIP4K2B, Homo sapiens, UniProt P78356)	binding	–	competition with immobilised ligand	Kd	> 20 µM
CC1(C)CN(CCCCC(=O)N[C@@H](CCC(=O)O)C(=O)N[C@@H](CCC(=O)O)C(=O)N[C@H](CCCCNC(=O)CCCCCCC(=O)NCCCC[C@H](NC(=O)N[C@@H](CCC(=O)O)C(=O)O)C(=O)O)C(=O)O)CC[N]2CC(C)(C)[S][Tc]2(=[O])[S]1 (some centres unmarked)	FOLH1	binding	–	radioligand	Kd	0.0061 µM
O=C1C(=Nc2ccc(Cl)cc2)c2ccccc2N1Cc1ccc(Br)cc1	PIK3CA	enzyme activity	inhibitor	ADP detection	IC50	0.0298 µM
CC1(C)CN(CCCCC(=O)N[C@H](Cc2ccccc2)C(=O)N[C@H](Cc2ccccc2)C(=O)N[C@H](CCCCNC(=O)CCCCCCC(=O)NCCCC[C@H](NC(=O)N[C@@H](CCC(=O)O)C(=O)O)C(=O)O)C(=O)O)CC[N]2CC(C)(C)[S][Tc]2(=[O])[S]1 (some centres unmarked)	FOLH1	binding	–	radioligand	Kd	0.0133 µM
CC[C@H](C)[C@H](NC(=O)[C@H](Cc1nc2ccccc2s1)NC(=O)CCC(=O)O)C(=O)N[C@H]1CCc2cccc3c2N(C1=O)[C@H](C(=O)NCc1cn[nH]n1)C3	Granzyme B (GZMB, Homo sapiens, UniProt P10144)	enzyme activity	inhibitor	fluorescence	Ki	0.0378 µM
O=C(O)CC[C@H](NC(=O)N[C@@H](CCCCNC(=O)CCCCCCC(=O)NCCCC[C@@H](NC(=O)[C@H](CCC(=O)O)NC(=O)[C@H](CCC(=O)O)NC(=O)CCC(=O)NCCCN1CC[S][Tc]2(=[O])[S]CC[N]2CC1)C(=O)O)C(=O)O)C(=O)O (some centres unmarked)	FOLH1	binding	–	radioligand	Kd	0.0068 µM
CCc1ccc(N=C2C(=O)Nc3ccccc32)cc1	PIK3CA	enzyme activity	inhibitor	ADP detection	IC50	0.098 µM
